From PMC5955861 (Oncogene, 2018)
Like-named read-outs stand apart in the source and are kept apart here.

Key:
MOLP-8 GFP = test: alamarBlue cell proliferation assay; assay type: cell-based; conditions: Homo sapiens
Procedure, shortened: (§1)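 Leukemia, lymphoma and myeloma lines (from ATCC or DSMZ, grown per supplier instructions, STR-authenticated; GFP-labelled sublines where stated) were incubated with test compound in 96-well flat-bottom plates. Viability was read by alamarBlue conversion, and EC50 was taken from the concentration-response.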

MOLT-4 = test: alamarBlue cell proliferation assay; assay type: cell-based; conditions: Homo sapiens
Procedure, shortened: as §1

[1] = system: MM primary patient samples; test: proliferation of ex vivo-treated primary patient samples; assay type: cell-based; conditions: Homo sapiens
L-363 = test: alamarBlue cell proliferation assay; assay type: cell-based; conditions: Homo sapiens
Procedure, shortened: as §1

THP-1 AML cells = test: disseminated AML xenograft efficacy study; assay type: in vivo, CIEA-NOG mice; conditions: BI 894999 daily, 4 mg/kg p.o.
JEKO-1 = test: alamarBlue cell proliferation assay; assay type: cell-based; conditions: Homo sapiens
Procedure, shortened: as §1

HL-60 = test: alamarBlue cell proliferation assay; assay type: cell-based; conditions: Homo sapiens
Procedure, shortened: as §1

[2] = system: p-Ser2 POL-II in MV-4-11B cells; test: p-Ser2 POL-II custom MSD assay; assay type: cell-based; conditions: 35 nM BI 894999, 2 h
Procedure, shortened: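 MV-4-11B cells were treated for 2 h with single agents or their combination. Phospho-Ser2 RNA Pol II was quantified with a custom Meso Scale Discovery multi-array assay.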

MV-4-11B cells [3] = test: IncuCyte live-cell proliferation and caspase-3/7 apoptosis assay; assay type: cell-based
RL = test: alamarBlue cell proliferation assay; assay type: cell-based; conditions: Homo sapiens
Procedure, shortened: as §1

SU-DHL4 = test: alamarBlue cell proliferation assay; assay type: cell-based; conditions: Homo sapiens, SU-DHL-4
Procedure, shortened: as §1

HuT78 = test: alamarBlue cell proliferation assay; assay type: cell-based; conditions: Homo sapiens
Procedure, shortened: as §1

Toledo = test: alamarBlue cell proliferation assay; assay type: cell-based; conditions: Homo sapiens
Procedure, shortened: (§2)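 Cell lines from ATCC or DSMZ were cultured per supplier's instructions and STR-authenticated. MV-4-11B is a clone of MV-4-11 carrying heterozygous TP53 c.742C>T (p.R248W). Cells were exposed to test compound in 96-well format, and viability was read after incubation with alamarBlue.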

HT = test: alamarBlue cell proliferation assay; assay type: cell-based; conditions: Homo sapiens
Procedure, shortened: as §1

MV-4-11B cells [4] = test: FACS cell cycle profile; assay type: cell-based; conditions: 72 h, 30 nM and 100 nM
CCRF-CEM = test: alamarBlue cell proliferation assay; assay type: cell-based; conditions: Homo sapiens
Procedure, shortened: as §1

SU-DHL6 = test: alamarBlue cell proliferation assay; assay type: cell-based; conditions: Homo sapiens, SU-DHL-6
Procedure, shortened: as §2

MOLM-1 = test: alamarBlue cell proliferation assay; assay type: cell-based
Procedure, shortened: as §1

MOLM-13 GFP = test: alamarBlue cell proliferation assay; assay type: cell-based; conditions: Homo sapiens
Procedure, shortened: as §1

OCI-Ly3 = test: alamarBlue cell proliferation assay; assay type: cell-based; conditions: Homo sapiens
Procedure, shortened: as §1

Pfeiffer = test: alamarBlue cell proliferation assay; assay type: cell-based; conditions: Homo sapiens
Procedure, shortened: as §1

[5] = system: AML primary patient samples; test: proliferation of ex vivo-treated primary patient samples; assay type: cell-based; conditions: Homo sapiens
Kasumi-1 = test: alamarBlue cell proliferation assay; assay type: cell-based; conditions: Homo sapiens
Procedure, shortened: as §1

BRD2/3/4 and BRDT = test: BROMOscan ligand-binding site-directed competition assay
RC-K8 = test: alamarBlue cell proliferation assay; assay type: cell-based; conditions: Homo sapiens, RCK8
Procedure, shortened: as §1

MHH-PREB-1 = test: alamarBlue cell proliferation assay; assay type: cell-based; conditions: Homo sapiens
Procedure, shortened: as §1

Hexim1 mRNA = Hexim1 mRNA in blood of xenograft bearing mice; assay type: in vivo; conditions: 24 h after dosing; MV-4-11B xenograft bearing mice
Procedure, shortened: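 Mice bearing subcutaneous MV-4-11B xenografts were dosed daily with vehicle or test compound at 2, 4 or 12 mg/kg, and blood was collected on the indicated treatment days. Total RNA was isolated with TRI reagent, and 500 ng was reverse-transcribed. Hexim1 transcript was quantified by SYBR Green qRT-PCR.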

KG-1 = test: alamarBlue cell proliferation assay; assay type: cell-based; conditions: Homo sapiens
Procedure, shortened: as §1

U-2932 = test: alamarBlue cell proliferation assay; assay type: cell-based; conditions: Homo sapiens, U2932
Procedure, shortened: as §2

THP-1 = test: alamarBlue cell proliferation assay; assay type: cell-based; conditions: Homo sapiens
Procedure, shortened: as §2

SU-DHL2 = test: alamarBlue cell proliferation assay; assay type: cell-based; conditions: Homo sapiens, SU-DHL-2
Procedure, shortened: as §1

MM.1R = test: alamarBlue cell proliferation assay; assay type: cell-based
Procedure, shortened: as §1

J.RT3-T3.5 = test: alamarBlue cell proliferation assay; assay type: cell-based; conditions: Homo sapiens
Procedure, shortened: as §1

K562 = test: alamarBlue cell proliferation assay; assay type: cell-based; conditions: Homo sapiens
Procedure, shortened: as §1

SKM-1 = test: alamarBlue cell proliferation assay; assay type: cell-based; conditions: Homo sapiens
Procedure, shortened: as §1

CNc1nc(-c2nc3ccc(N4CCN(C)CC4)cc3n2Cc2ccccc2)cn2c(C)nnc12 [BI 894999]
EC50 (MOLP-8 GFP): 21.5 ± 10.8 nM
EC50 (MOLT-4): 40.7 ± 28.7 nM
EC50 ([1]; read-out: BI 894999 EC50, MM Patient 1): 52 nM
EC50 ([1]; read-out: BI 894999 EC50, MM Patient 2): 15 nM
EC50 ([1]; read-out: BI 894999 EC50, MM Patient 3): 7 nM
EC50 ([1]; read-out: BI 894999 EC50, MM Patient 4): > 2000 nM
EC50 ([1]; read-out: BI 894999 EC50, MM Patient 5): 500 nM
EC50 ([1]; read-out: BI 894999 EC50, MM Patient 6): 421 nM
EC50 ([1]; read-out: BI 894999 EC50, MM Patient 7): 54 nM
EC50 ([1]; read-out: BI 894999 EC50, MM Patient 8): 3 nM
EC50 ([1]; read-out: BI 894999 EC50, MM Patient 9): 21 nM
EC50 ([1]; read-out: BI 894999 EC50, MM Patient 10): 1 nM
EC50 ([1]; read-out: BI 894999 EC50, MM Patient 11): 57 nM
EC50 ([1]; read-out: BI 894999 EC50, MM Patient 12): 1360 nM
EC50 ([1]; read-out: BI 894999 EC50, MM Patient 13): 2 nM
EC50 ([1]; read-out: BI 894999 EC50, MM Patient 14): 275 nM
EC50 ([1]; read-out: BI 894999 EC50, MM Patient 15): 352 nM
EC50 (L-363): 13.7 ± 6.2 nM
survival prolongation (THP-1 AML cells): 22 days
EC50 (JEKO-1): 7.9 ± 2.1 nM
EC50 (HL-60): 2.7 ± 0.1 nM
p-Ser2 POL-II levels [2]: ~ 86 % of control
effect on proliferation (IncuCyte) (MV-4-11B cells [3]; 10 nM): Significant inhibition of proliferation
time of peak of apoptosis (Caspase-3/7) after start of treatment (MV-4-11B cells [3]; dose-range 0.05 to 100 nM): around 40 h
EC50 (RL): 18.2 ± 10 nM
EC50 (SU-DHL4): 13.3 ± 4.5 nM
EC50 (HuT78): 7.1 ± 3.7 nM
EC50 (Toledo): 6 ± 1.1 nM
EC50 (HT): 11.6 ± 8.1 nM
cell cycle effect (MV-4-11B cells [4]): G1 arrest
EC50 (CCRF-CEM): 175 ± 58 nM
EC50 (SU-DHL6): 13.4 ± 1.2 nM
EC50 (MOLM-1): 53.4 ± 34.8 nM
EC50 (MOLM-13 GFP): 14.3 nM
EC50 (OCI-Ly3): 8.2 ± 2.3 nM
EC50 (Pfeiffer): 10.7 ± 2.7 nM
EC50 ([5]; 16/20 AML patient samples): < 10 nM
EC50 ([5]; read-out: BI 894999 EC50, AML Patient 1, risk group Intermediate): 4 nM
EC50 ([5]; read-out: BI 894999 EC50, AML Patient 2, risk group Intermediate): < 1 nM
EC50 ([5]; read-out: BI 894999 EC50, AML Patient 3, risk group Intermediate): 5 nM
EC50 ([5]; read-out: BI 894999 EC50, AML Patient 4, risk group High): 1080 nM
EC50 ([5]; read-out: BI 894999 EC50, AML Patient 5, risk group High): 89 nM
EC50 ([5]; read-out: BI 894999 EC50, AML Patient 6, risk group Intermediate): 2 nM
EC50 ([5]; read-out: BI 894999 EC50, AML Patient 7, risk group Intermediate): 12 nM
EC50 ([5]; read-out: BI 894999 EC50, AML Patient 8, risk group High): 2 nM
EC50 ([5]; read-out: BI 894999 EC50, AML Patient 9, risk group Intermediate): 5 nM
EC50 ([5]; read-out: BI 894999 EC50, AML Patient 10, risk group High): < 1 nM
EC50 ([5]; read-out: BI 894999 EC50, AML Patient 11, risk group High): 18 nM
EC50 ([5]; read-out: BI 894999 EC50, AML Patient 12, risk group Intermediate): 4 nM
EC50 ([5]; read-out: BI 894999 EC50, AML Patient 13, risk group Intermediate): < 1 nM
EC50 ([5]; read-out: BI 894999 EC50, AML Patient 14): < 1 nM
EC50 ([5]; read-out: BI 894999 EC50, AML Patient 15, risk group Intermediate): 1 nM
EC50 ([5]; read-out: BI 894999 EC50, AML Patient 16): < 1 nM
EC50 ([5]; read-out: BI 894999 EC50, AML Patient 17, risk group High): < 1 nM
EC50 ([5]; read-out: BI 894999 EC50, AML Patient 18, risk group Intermediate): < 1 nM
EC50 ([5]; read-out: BI 894999 EC50, AML Patient 19, risk group Intermediate): < 1 nM
EC50 ([5]; read-out: BI 894999 EC50, AML Patient 20, risk group Intermediate): < 1 nM
EC50 (Kasumi-1): 2.8 ± 0.4 nM
Kd (BRD2/3/4 and BRDT; BRD2/3/4 and BRDT, 24 bromodomains tested): 0.49 to 1.6 nM
selectivity vs. BRD4-BD1 (BRD2/3/4 and BRDT; other bromodomains of the panel (n = 24) vs. BRD4-BD1): ≥ 200 fold
EC50 (RC-K8): 7.8 ± 0.9 nM
EC50 (MHH-PREB-1): 24.4 ± 1.2 nM
Hexim1 levels in blood (Hexim1 mRNA): back to baseline
EC50 (KG-1): 6.2 ± 2.2 nM
EC50 (U-2932): 4.3 ± 2.1 nM
EC50 (THP-1): 6.3 ± 2.9 nM
EC50 (SU-DHL2): 10.7 ± 3.2 nM
EC50 (MM.1R): 2.5 ± 2.1 nM
EC50 (J.RT3-T3.5): 11 ± 4 nM
EC50 (K562): > 10000 nM
EC50 (SKM-1): 10.2 ± 1.5 nM
